# Measured values reported in ChEMBL document CHEMBL4699403, “Cyclic boronates as versatile scaffolds for KPC-2 beta-lactamase inhibition” (RSC Med Chem, 2020).
# pIC50, pKi: −log10 of the molar value.
# How the values were obtained:
# [1] = Inhibition of beta lactamase KPC-2 in Klebsiella pneumoniae using nitrocefin as substrate preincubated for 10 mins followed by substrate addition
# Procedure, shortened: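 KPC-2 was preincubated with cyclic boronate for 10 min in 10 mM HEPES pH 7.5, 150 mM NaCl at 25 °C. 50 μM nitrocefin was then added and initial hydrolysis rates were read at 486 nm. IC50 was derived from the inhibitor concentration dependence of these rates. Inhibitor stocks were 100 mM in DMSO, diluted in buffer.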
# [2] = Inhibition of beta lactamase KPC-2 in Klebsiella pneumoniae assessed as apparent inhibition constant using nitrocefin as substrate measured without preincubation by Dixon plot analysis; conditions: read-out: Ki(app)
# Procedure, shortened: (§1)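 Direct competition assays at 25 °C in 10 mM HEPES pH 7.5, 150 mM NaCl. A range of cyclic boronate concentrations was mixed with 50 μM nitrocefin, and the reaction was started by adding 1 nM KPC-2. Nitrocefin hydrolysis was followed at 486 nm (Δε 20 500 M-1 cm-1). Kiapp and k2/K were both taken from these competition data. Inhibitor stocks were 100 mM in DMSO, diluted in buffer.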
# Klebsiella pneumoniae [3] = test: Inhibition of beta lactamase KPC-2 in Klebsiella pneumoniae assessed as apparent second order rate constant K2/K using nitrocefin as substrate; procedure, shortened: as §1
# Klebsiella pneumoniae [4] = test: Potentiation of cefepime-induced antibacterial activity against Klebsiella pneumoniae Ecl8 transfected with pUBYT vector expressing KPC-2 assessed as cefepime MIC measured after 18 to 24 hrs by CLSI protocol based broth microdilution assay (Rvb >=256 ug/ml); assay type: functional; conditions: time hrs 18-24
# Procedure, shortened: (§2)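 Broth microdilution in cation-adjusted Mueller–Hinton broth per CLSI, triplicate; K. pneumoniae Ecl8 carrying pUBYT with blaKPC-2 under the ISKpn7 promoter. β-Lactam serially diluted with inhibitor fixed at 4 mg per liter (diluted from 100 mM DMSO stock). Incubated at 37 °C for 18 to 24 hours; growth read as absorbance at 600 nm.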
# Klebsiella pneumoniae [5] = test: Potentiation of meropenem-induced antibacterial activity against Klebsiella pneumoniae Ecl8 transfected with pUBYT vector expressing KPC-2 assessed as meropenem MIC measured after 18 to 24 hrs by CLSI protocol based broth microdilution assay (reference value: 16 ug/ml); assay type: functional; conditions: time hrs 18-24; procedure, shortened: as §2
# Klebsiella pneumoniae [6] = test: Irreversible inhibition of beta lactamase KPC-2 in Klebsiella pneumoniae assessed as off-rate constant using nitrocefin as substrate preincubated for 30 mins followed by substrate addition
# Procedure, shortened: (§3)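 Jump-dilution off-rate assay. 1 μM KPC-2 was preincubated with 8 μM cyclic boronate for 30 min at room temperature, then serially diluted to a final KPC-2 concentration of 500 pM. 50 μM nitrocefin was added and recovery of hydrolysis was monitored at 486 nm in 10 mM HEPES pH 7.5, 150 mM NaCl. koff and half-life were derived from the recovery.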
# Klebsiella pneumoniae [7] = test: Inhibition of beta lactamase KPC-2 in Klebsiella pneumoniae assessed as irreversible covalent complex formation by measuring half life using nitrocefin as substrate; procedure, shortened: as §3
SMILES,pIC50 [1],pKi [2],K (Klebsiella pneumoniae [3]),MIC (Klebsiella pneumoniae [4]) [µg/mL],MIC (Klebsiella pneumoniae [5]) [µg/mL],K (Klebsiella pneumoniae [6]) [s⁻¹],T1/2 (Klebsiella pneumoniae [7]) [h]
NCCN[C@H]1CC[C@H](CC(=O)N[C@H]2Cc3cccc(C(=O)O)c3OB2O)CC1,7.43,5.89,1 10^4/M/s,≤ 0.125,≤ 0.125,,
O=C(NC1CCNCC1)[C@@H]1CC[C@@H]2CN1C(=O)N2OS(=O)(=O)O [RELEBACTAM],,5.92,,,,0.00087,
O=C(O)C[C@@H]1CC[C@H](NC(=O)Cc2cccs2)B(O)O1 [VABORBACTAM],7.46,5.07,6.7 10^2/M/s,≤ 0.125,≤ 0.125,0.00016,1.2
